Results reported in ChEMBL document CHEMBL1157107, “Gastroprotective effect of carnosic acid gamma-lactone derivatives” (J Nat Prod, 2010).

Test system: AGS
Test: Cytotoxicity against human AGS cells after 24 hrs by neutral red uptake assay
Type: cell-based
Conditions: not given
How it was run: (§1)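 Confluent monolayers, seeded at 25 000 cells/mL, were used. MRC-5 and Hep G2 were grown in MEM and AGS in Ham F-12, all with 10% heat-inactivated FBS at 37 °C and 5% CO₂. Cells were exposed for 24 h to 0–1000 µM compound with 1% DMSO final. Viability was read by neutral red uptake as % of control, with quadruplicates in three separate experiments. IC50 was read graphically from dose-response curves.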

SMILES	IC50 [µM]
CC(C)c1cc2c3c(c1OC(=O)c1ccccc1C(=O)Oc1c(C(C)C)cc4c5c1OC(=O)[C@]51CCCC(C)(C)C1CC4)OC(=O)[C@@]31CCCC(C)(C)[C@@H]1CC2 (stereo partly specified)	375
CCCCCCCC/C=C/CCCCCCCC(=O)Oc1c(C(C)C)cc2c3c1OC(=O)[C@@]31CCCC(C)(C)[C@@H]1CC2	822
CC(C)c1cc2c3c(c1O)OC(=O)[C@@]31CCCC(C)(C)[C@@H]1CC2	246
CC(C)c1cc2c3c(c1OC(=O)Cc1c[nH]c4ccccc14)OC(=O)[C@@]31CCCC(C)(C)[C@@H]1CC2	85.6
COc1c(C(C)C)cc2c(c1O)[C@@]1(C(=O)O)CCCC(C)(C)[C@@H]1CC2	45.2
COc1c(C(C)C)cc2c3c1OC(=O)[C@@]31CCCC(C)(C)[C@@H]1CC2	26.7
CCCCCCCCCCCC(=O)Oc1c(C(C)C)cc2c3c1OC(=O)[C@@]31CCCC(C)(C)[C@@H]1CC2	413
CC(C)c1cc2c3c(c1OC(=O)c1cccnc1)OC(=O)[C@@]31CCCC(C)(C)[C@@H]1CC2	280
CC(C)c1cc2c3c(c1OC(=O)c1ccccc1)OC(=O)[C@@]31CCCC(C)(C)[C@@H]1CC2	503
CC(=O)Oc1c(C(C)C)cc2c3c1OC(=O)[C@@]31CCCC(C)(C)[C@@H]1CC2	275
CC(C)c1cc2c(c(O)c1O)[C@@]1(C(=O)O)CCCC(C)(C)[C@@H]1CC2 [CARNOSIC ACID]	89.8
CC(C)c1cc2c3c(c1OC(=O)CCCc1c[nH]c4ccccc14)OC(=O)[C@@]31CCCC(C)(C)[C@@H]1CC2	46.8
CC(C)c1cc2c3c(c1OC(=O)CCl)OC(=O)[C@@]31CCCC(C)(C)[C@@H]1CC2	103
CC(C)c1cc2c3c(c1OC(=O)CCC(=O)Oc1c(C(C)C)cc4c5c1OC(=O)[C@]51CCCC(C)(C)C1CC4)OC(=O)[C@@]31CCCC(C)(C)[C@@H]1CC2 (stereo partly specified)	623
CCCC(=O)Oc1c(C(C)C)cc2c3c1OC(=O)[C@@]31CCCC(C)(C)[C@@H]1CC2	99.5
CC(C)C(=O)Oc1c(C(C)C)cc2c3c1OC(=O)[C@@]31CCCC(C)(C)[C@@H]1CC2	105
CCC(=O)Oc1c(C(C)C)cc2c3c1OC(=O)[C@@]31CCCC(C)(C)[C@@H]1CC2	113
CCCCCCCCCCCCCCCC(=O)Oc1c(C(C)C)cc2c3c1OC(=O)[C@@]31CCCC(C)(C)[C@@H]1CC2	> 1000
CCCCC/C=C/C/C=C/CCCCCCCC(=O)Oc1c(C(C)C)cc2c3c1OC(=O)[C@@]31CCCC(C)(C)[C@@H]1CC2	253
CC(C)c1cc2c3c(c1OC(=O)Cc1ccccc1)OC(=O)[C@@]31CCCC(C)(C)[C@@H]1CC2	133

Test system: Mus musculus
Test: Gastroprotective activity in Swiss albino mouse assessed as reduction in HCl/EtOH-induced gastric lesions at 10 mg/kg, po dosed 50 mins before HCl/EtOH challenge measured after 1 hr relative to control
Type: functional, Stomach
Set-up: scale not given: the % may be the effect or the level left
Conditions: not given
How it was run: (§2)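 Male Swiss albino mice (30 ± 3 g) were randomized into groups of 7 and fasted 24 h with free water, then dosed orally. Controls received 12% Tween 80. Mice were killed 1 h after HCl/EtOH. Stomachs were inflated with saline, fixed in 5% formalin for 30 min and opened along the greater curvature. Lesion index was the summed lesion length (mm), compared with controls by ANOVA/Dunnett.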

SMILES	Activity [%]
CC(C)c1cc2c3c(c1O)OC(=O)[C@@]31CCCC(C)(C)[C@@H]1CC2	20.8

Test system: Mus musculus
Test: Gastroprotective activity in Swiss albino mouse assessed as reduction in HCl/EtOH-induced gastric lesions at 20 mg/kg, po dosed 50 mins before HCl/EtOH challenge measured after 1 hr relative to control
Type: functional, Stomach
Set-up: scale not given: the % may be the effect or the level left
Conditions: not given
How it was run: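 Male Swiss albino mice (30 ± 3 g) were randomised into groups of 7 and fasted 24 h with free water. Dosing was oral at 10, 20 or 40 mg/kg; controls received 12% Tween 80. Mice were killed 1 h after HCl/EtOH, and stomachs were saline-inflated, fixed in 5% formalin for 30 min and opened. Lesion index is the summed lesion length (mm); % reduction is versus control. ANOVA with Dunnett's test.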

SMILES	Activity [%]
CC(C)c1cc2c3c(c1O)OC(=O)[C@@]31CCCC(C)(C)[C@@H]1CC2	30.6
Cc1c(OCC(F)(F)F)ccnc1C[S+]([O-])c1nc2ccccc2[nH]1 (stereo unspecified) [LANSOPRAZOLE]	80

Test system: HepG2
Test: Cytotoxicity against human HepG2 cells after 24 hrs by neutral red uptake assay
Type: cell-based
Conditions: HepG2, 24 h
How it was run: as §1

SMILES	IC50 [µM]
CC(C)c1cc2c3c(c1OC(=O)c1ccccc1C(=O)Oc1c(C(C)C)cc4c5c1OC(=O)[C@]51CCCC(C)(C)C1CC4)OC(=O)[C@@]31CCCC(C)(C)[C@@H]1CC2 (stereo partly specified)	611
CCCCCCCC/C=C/CCCCCCCC(=O)Oc1c(C(C)C)cc2c3c1OC(=O)[C@@]31CCCC(C)(C)[C@@H]1CC2	> 1000
CC(C)c1cc2c3c(c1O)OC(=O)[C@@]31CCCC(C)(C)[C@@H]1CC2	240
CC(C)c1cc2c3c(c1OC(=O)Cc1c[nH]c4ccccc14)OC(=O)[C@@]31CCCC(C)(C)[C@@H]1CC2	251
COc1c(C(C)C)cc2c(c1O)[C@@]1(C(=O)O)CCCC(C)(C)[C@@H]1CC2	43.5
COc1c(C(C)C)cc2c3c1OC(=O)[C@@]31CCCC(C)(C)[C@@H]1CC2	58.1
CCCCCCCCCCCC(=O)Oc1c(C(C)C)cc2c3c1OC(=O)[C@@]31CCCC(C)(C)[C@@H]1CC2	> 1000
CC(C)c1cc2c3c(c1OC(=O)c1cccnc1)OC(=O)[C@@]31CCCC(C)(C)[C@@H]1CC2	264
CC(C)c1cc2c3c(c1OC(=O)c1ccccc1)OC(=O)[C@@]31CCCC(C)(C)[C@@H]1CC2	510
CC(=O)Oc1c(C(C)C)cc2c3c1OC(=O)[C@@]31CCCC(C)(C)[C@@H]1CC2	294
CC(C)c1cc2c(c(O)c1O)[C@@]1(C(=O)O)CCCC(C)(C)[C@@H]1CC2 [CARNOSIC ACID]	41.3
CC(C)c1cc2c3c(c1OC(=O)CCCc1c[nH]c4ccccc14)OC(=O)[C@@]31CCCC(C)(C)[C@@H]1CC2	120
CC(C)c1cc2c3c(c1OC(=O)CCl)OC(=O)[C@@]31CCCC(C)(C)[C@@H]1CC2	203
CC(C)c1cc2c3c(c1OC(=O)CCC(=O)Oc1c(C(C)C)cc4c5c1OC(=O)[C@]51CCCC(C)(C)C1CC4)OC(=O)[C@@]31CCCC(C)(C)[C@@H]1CC2 (stereo partly specified)	> 1000
CCCC(=O)Oc1c(C(C)C)cc2c3c1OC(=O)[C@@]31CCCC(C)(C)[C@@H]1CC2	56.1
CC(C)C(=O)Oc1c(C(C)C)cc2c3c1OC(=O)[C@@]31CCCC(C)(C)[C@@H]1CC2	112
CCC(=O)Oc1c(C(C)C)cc2c3c1OC(=O)[C@@]31CCCC(C)(C)[C@@H]1CC2	196
CCCCCCCCCCCCCCCC(=O)Oc1c(C(C)C)cc2c3c1OC(=O)[C@@]31CCCC(C)(C)[C@@H]1CC2	> 1000
CCCCC/C=C/C/C=C/CCCCCCCC(=O)Oc1c(C(C)C)cc2c3c1OC(=O)[C@@]31CCCC(C)(C)[C@@H]1CC2	289
CC(C)c1cc2c3c(c1OC(=O)Cc1ccccc1)OC(=O)[C@@]31CCCC(C)(C)[C@@H]1CC2	522

Test system: Mus musculus
Test: Gastroprotective activity in Swiss albino mouse assessed as reduction in HCl/EtOH-induced gastric lesions at 40 mg/kg, po dosed 50 mins before HCl/EtOH challenge measured after 1 hr relative to control
Type: functional, Stomach
Set-up: scale not given: the % may be the effect or the level left
Conditions: not given
How it was run: as §2

SMILES	Activity [%]
CC(C)c1cc2c3c(c1OC(=O)c1ccccc1C(=O)Oc1c(C(C)C)cc4c5c1OC(=O)[C@]51CCCC(C)(C)C1CC4)OC(=O)[C@@]31CCCC(C)(C)[C@@H]1CC2 (stereo partly specified)	15
CCCCCCCC/C=C/CCCCCCCC(=O)Oc1c(C(C)C)cc2c3c1OC(=O)[C@@]31CCCC(C)(C)[C@@H]1CC2	70
CC(C)c1cc2c3c(c1O)OC(=O)[C@@]31CCCC(C)(C)[C@@H]1CC2	59.5
CC(C)c1cc2c3c(c1OC(=O)Cc1c[nH]c4ccccc14)OC(=O)[C@@]31CCCC(C)(C)[C@@H]1CC2	51
COc1c(C(C)C)cc2c3c1OC(=O)[C@@]31CCCC(C)(C)[C@@H]1CC2	71
CCCCCCCCCCCC(=O)Oc1c(C(C)C)cc2c3c1OC(=O)[C@@]31CCCC(C)(C)[C@@H]1CC2	36
CC(C)c1cc2c3c(c1OC(=O)c1cccnc1)OC(=O)[C@@]31CCCC(C)(C)[C@@H]1CC2	9
CC(C)c1cc2c3c(c1OC(=O)c1ccccc1)OC(=O)[C@@]31CCCC(C)(C)[C@@H]1CC2	48
CC(=O)Oc1c(C(C)C)cc2c3c1OC(=O)[C@@]31CCCC(C)(C)[C@@H]1CC2	62
CC(C)c1cc2c3c(c1OC(=O)CCCc1c[nH]c4ccccc14)OC(=O)[C@@]31CCCC(C)(C)[C@@H]1CC2	50
CC(C)c1cc2c3c(c1OC(=O)CCl)OC(=O)[C@@]31CCCC(C)(C)[C@@H]1CC2	81
CC(C)c1cc2c3c(c1OC(=O)CCC(=O)Oc1c(C(C)C)cc4c5c1OC(=O)[C@]51CCCC(C)(C)C1CC4)OC(=O)[C@@]31CCCC(C)(C)[C@@H]1CC2 (stereo partly specified)	62
CCCC(=O)Oc1c(C(C)C)cc2c3c1OC(=O)[C@@]31CCCC(C)(C)[C@@H]1CC2	82
CC(C)C(=O)Oc1c(C(C)C)cc2c3c1OC(=O)[C@@]31CCCC(C)(C)[C@@H]1CC2	72
CCC(=O)Oc1c(C(C)C)cc2c3c1OC(=O)[C@@]31CCCC(C)(C)[C@@H]1CC2	59
CCCCCCCCCCCCCCCC(=O)Oc1c(C(C)C)cc2c3c1OC(=O)[C@@]31CCCC(C)(C)[C@@H]1CC2	65
CCCCC/C=C/C/C=C/CCCCCCCC(=O)Oc1c(C(C)C)cc2c3c1OC(=O)[C@@]31CCCC(C)(C)[C@@H]1CC2	45
CC(C)c1cc2c3c(c1OC(=O)Cc1ccccc1)OC(=O)[C@@]31CCCC(C)(C)[C@@H]1CC2	44

Test system: MRC5
Test: Cytotoxicity against human MRC5 cells after 24 hrs by neutral red uptake assay
Type: cell-based
Conditions: MRC5, 24 h
How it was run: as §1

SMILES	IC50 [µM]
CC(C)c1cc2c3c(c1OC(=O)c1ccccc1C(=O)Oc1c(C(C)C)cc4c5c1OC(=O)[C@]51CCCC(C)(C)C1CC4)OC(=O)[C@@]31CCCC(C)(C)[C@@H]1CC2 (stereo partly specified)	678
CCCCCCCC/C=C/CCCCCCCC(=O)Oc1c(C(C)C)cc2c3c1OC(=O)[C@@]31CCCC(C)(C)[C@@H]1CC2	> 1000
CC(C)c1cc2c3c(c1O)OC(=O)[C@@]31CCCC(C)(C)[C@@H]1CC2	293
CC(C)c1cc2c3c(c1OC(=O)Cc1c[nH]c4ccccc14)OC(=O)[C@@]31CCCC(C)(C)[C@@H]1CC2	109
COc1c(C(C)C)cc2c(c1O)[C@@]1(C(=O)O)CCCC(C)(C)[C@@H]1CC2	54.9
COc1c(C(C)C)cc2c3c1OC(=O)[C@@]31CCCC(C)(C)[C@@H]1CC2	31.9
CCCCCCCCCCCC(=O)Oc1c(C(C)C)cc2c3c1OC(=O)[C@@]31CCCC(C)(C)[C@@H]1CC2	> 1000
CC(C)c1cc2c3c(c1OC(=O)c1cccnc1)OC(=O)[C@@]31CCCC(C)(C)[C@@H]1CC2	296
CC(C)c1cc2c3c(c1OC(=O)c1ccccc1)OC(=O)[C@@]31CCCC(C)(C)[C@@H]1CC2	512
CC(=O)Oc1c(C(C)C)cc2c3c1OC(=O)[C@@]31CCCC(C)(C)[C@@H]1CC2	290
CC(C)c1cc2c(c(O)c1O)[C@@]1(C(=O)O)CCCC(C)(C)[C@@H]1CC2 [CARNOSIC ACID]	21.8
CC(C)c1cc2c3c(c1OC(=O)CCCc1c[nH]c4ccccc14)OC(=O)[C@@]31CCCC(C)(C)[C@@H]1CC2	54.5
CC(C)c1cc2c3c(c1OC(=O)CCl)OC(=O)[C@@]31CCCC(C)(C)[C@@H]1CC2	130
CC(C)c1cc2c3c(c1OC(=O)CCC(=O)Oc1c(C(C)C)cc4c5c1OC(=O)[C@]51CCCC(C)(C)C1CC4)OC(=O)[C@@]31CCCC(C)(C)[C@@H]1CC2 (stereo partly specified)	> 1000
CCCC(=O)Oc1c(C(C)C)cc2c3c1OC(=O)[C@@]31CCCC(C)(C)[C@@H]1CC2	44.4
CC(C)C(=O)Oc1c(C(C)C)cc2c3c1OC(=O)[C@@]31CCCC(C)(C)[C@@H]1CC2	119
CCC(=O)Oc1c(C(C)C)cc2c3c1OC(=O)[C@@]31CCCC(C)(C)[C@@H]1CC2	125
CCCCCCCCCCCCCCCC(=O)Oc1c(C(C)C)cc2c3c1OC(=O)[C@@]31CCCC(C)(C)[C@@H]1CC2	> 1000
CCCCC/C=C/C/C=C/CCCCCCCC(=O)Oc1c(C(C)C)cc2c3c1OC(=O)[C@@]31CCCC(C)(C)[C@@H]1CC2	293
CC(C)c1cc2c3c(c1OC(=O)Cc1ccccc1)OC(=O)[C@@]31CCCC(C)(C)[C@@H]1CC2	516
